Screening results from PubChem BioAssay.
An excerpt weighted towards active compounds, which were near 2.7% of everything screened.
Yeast growth inh = yeast BB579 growth reduction in restrictive medium; S. cerevisiae BB579 growth, OD615, 48 h; inhibition, % at 10 µM; actives 0.51% (n = 140,000); AID 804;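 active = inhibition above a set limit, 3 SD over the mean compound inhibition, cut at about 44% in these data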
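Detection: OD615 turbidity measurement; Material: Saccharomyces cerevisiae DeaD strain BB579, replicative lifespan model yeast; Timing: 48 h exposure, 30 °C; Doses: single 10 µM dose; Medium: CSMM-D restrictive synthetic medium containing dextrose (glucose); Controls: amphotericin B at 10 µg/mL as positive control.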
sdo1 growth = compounds rescuing growth of sdo1-depleted yeast, bone marrow failure model; actives 0.21% (n = 140,000); z-score at 10 µM; S. cerevisiae sdo1-depleted JHY4D growth rescue, OD600 30 h; active compounds read high; pdr5 snq2 efflux-pump mutant strain;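 active = z-score above 3 at both the 24 hr and the 30 hr optical density reads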
RAM network inh = blocks the yeast RAM network; S. cerevisiae dse1pr::URA3 reporter, 5-FOA growth OD615, 2 d; analog-sensitive cbk1-as2 kinase mutant strain; inhibition, % at 50 µM; actives 1.8% (n = 190,000); AID 868;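 active = inhibition above a set limit, 3 SD over mean compound inhibition, cut at about 8.4% in these data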;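 note: inhibition rescues growth on 5-FOA so higher OD means more RAM inhibition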
Yeast lifespan up = extends the lifespan of yeast; S. cerevisiae growth with nicotinamide, OD615; deaD strain in restrictive glucose medium; inhibition of the nicotinamide effect, % at 10 µM; actives 0.68% (n = 130,000); AID 775;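 active = inhibition above a set limit, placed 3 SD over the median of all compounds, cut at about 26% in these data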
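Assay system: engineered S. cerevisiae DeaD replicative-lifespan strain, galactose-grown log-phase cells; Buffer or medium: CSMM-D glucose medium, restrictive; Probe or stimulus: nicotinamide 1.5 mM; Compound: single dose 10 µM compound, 0.25% DMSO; Schedule: 4 h preincubation then 48 h treatment at 30 °C; Technique: OD615 measurement.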
Large screens that a line does not name were inactive.

COc1ccc(Cl)cc1NC(=O)CN(C)CC(=O)Nc1ccccc1N1CCOCC1	none (no result: Yeast growth inh, sdo1 growth, Yeast lifespan up)
Cn1cnc([N+](=O)[O-])c1Oc1ccc2ccccc2c1	none
COc1ccc(CCn2c(N)c(S(=O)(=O)c3cccs3)c3nc4ccccc4nc32)cc1OC	RAM network inh 8.4
CO/N=C/C(=N\Nc1ccc(OC)cc1)C(=O)c1ccc(F)cc1	RAM network inh 9.2 (no result: Yeast growth inh, sdo1 growth, Yeast lifespan up)
N#C/C(=C\c1ccccc1)C(=O)N(c1ccccn1)C1CCCCC1	Yeast lifespan up 63
CCn1c(=O)c(C(=O)Nc2nc3ccccc3[nH]2)c(O)c2ccccc21	Yeast growth inh 67.3
CCc1ccc(NC(=O)C(NS(=O)(=O)c2cccc3nsnc23)c2ccccc2)cc1 (stereo not given)	RAM network inh 9.1
O=C(CSCC(=O)OCC(=O)c1ccc(Br)cc1)Nc1cccc2ccccc12	RAM network inh 10
Fc1ccc(-c2csc3ncnc(N4CCc5ccccc5C4)c23)cc1	RAM network inh 9.1
CCc1nc2sc3c(O)cc(=O)[nH]c3c2cc1C	none (no result: Yeast growth inh, sdo1 growth, Yeast lifespan up)
O=C1SC(SC(=Nc2ccccc2)Nc2ccccc2)C(=O)N1c1ccccc1 (stereo not given)	Yeast lifespan up 33.7
COc1ccc(/C=C/C=C2\N=C(SC)SC2=O)cc1	RAM network inh 11
Cc1cc([N+](=O)[O-])nn1CCCC(=O)Nc1cccc(Cl)c1Cl	none (no result: Yeast growth inh, sdo1 growth, Yeast lifespan up)
CCCCc1cc(=O)oc2cc(C)c(CN3CCCC3)c(O)c12	none
CC(C)(C)N(Cc1ccccc1)C(=O)COC(=O)c1cccc([N+](=O)[O-])c1	none (no result: Yeast growth inh, sdo1 growth, Yeast lifespan up)
CC(=O)Nc1ccc(Sc2ncnc3scc(-c4ccccc4)c23)cc1	none
C/C(=N\NC(=O)Cn1nnc2ccccc21)c1ccco1	none (no result: Yeast growth inh, sdo1 growth, Yeast lifespan up)
COc1cc(OC)c(OC)cc1/C=C/C(=O)c1ccc(NS(=O)(=O)c2ccc(C)cc2)cc1	RAM network inh 9.9
CCOC(=O)C1=C(O)/C(=C/c2ccc(OCC(=O)O)c(OC)c2)SC1=Nc1ccc(OCC)cc1	none
CCN1C(=O)/C(=C2\SC(=S)N(CCCOC)C2=O)c2ccccc21	RAM network inh 9.5
COc1ccc(OC)c(NC(=O)c2cc3c(Cl)nc4ccccc4c3s2)c1	RAM network inh 9.9
CCCOc1cccc(-c2nn(-c3ccccc3)cc2/C=C(\C#N)C(=O)NCCCn2ccnc2)c1	none
CCN1c2cccc3cccc(c23)S1(=O)=O	none
CC1=NC(C)(C)Cc2cc(C)c(C)cc21	none (no result: Yeast growth inh, sdo1 growth, Yeast lifespan up)
Cc1ccc(/C=C2\SC(=S)N(/N=C/c3cc([N+](=O)[O-])ccc3O)C2=O)o1	none (no result: Yeast growth inh, sdo1 growth, Yeast lifespan up)
C[C@H](NC(=O)c1nc[nH]c1C(=O)N[C@@H](Cc1ccccc1)C(=O)OCc1ccccc1)c1ccccc1	RAM network inh 8.6 (no result: Yeast growth inh, sdo1 growth, Yeast lifespan up)
O=C(COc1ccc(Br)cc1)N/N=C1\SCC(=O)N1c1ccc(F)cc1	none
Cc1ccc(C)c(SCC(=O)OC/C(O)=C(\C#N)c2nc3ccccc3[nH]2)c1	RAM network inh 8.5 (no result: Yeast growth inh, sdo1 growth, Yeast lifespan up)
COc1cc2nc(C3CCC3)n(NC(=O)COc3ccccc3)c(=O)c2cc1OC	Yeast lifespan up 53
Cc1ccc(C(=O)C2C(=O)c3ccccc3C2=O)cc1	Yeast lifespan up 69.3
COc1ccccc1C(=O)Oc1ccc2c(c1)O/C(=C\c1ccncc1)C2=O	Yeast lifespan up 47
CCOc1ccc(N(CC(=O)Nc2cccc(N(C)S(C)(=O)=O)c2)S(=O)(=O)c2ccccc2)cc1	RAM network inh 9.6
CCOc1ccc2nc(SCC(=O)N3CCCc4ccccc43)sc2c1	RAM network inh 10.0
CC1CCN(S(=O)(=O)c2ccc(NC(=O)Cc3cccs3)cc2)CC1	RAM network inh 9.1
O=C(Nc1cccnc1)c1c(O)c2cccc3c2n(c1=O)CC3	Yeast lifespan up 62
CCOc1nc(-c2ccncc2)nc2ccccc12	none
COc1ccc(C(C(=O)OC(C)CN(C)C)c2ccccc2)cc1 (stereo not given)	none
C=CCNC1=C(Cl)C(=O)N(c2ccccc2Cl)C1=O	RAM network inh 8.9
CC1CCN(S(=O)(=O)c2ccc(NC(=O)CN3CCOCC3)cc2)CC1	none
O=C1CCC([N+](=O)[O-])C(c2cc3c(cc2Cl)OCO3)N1 (stereo not given)	none (no result: Yeast growth inh, sdo1 growth, Yeast lifespan up)
CCOC(=O)c1cc(CC)sc1NC(=O)c1cc(OCC)c(OCC)c(OCC)c1	RAM network inh 10
CC(=O)C1=C(C)NC(SCC(=O)c2ccc(F)cc2)=C(C#N)C1c1ccco1 (stereo not given)	none
CCOCCCNC(=O)c1ccc(NC(C)=O)cc1	none
CSCCC(NC(=O)c1ccc([N+](=O)[O-])cc1Cl)C(=O)OCC(=O)NCCCc1ccccc1 (stereo not given)	RAM network inh 9.5
CC(/C=C1\SC(=S)N(CC(=O)N2CCN(c3ccccc3)CC2)C1=O)=C\c1ccccc1	RAM network inh 9.8
Cc1ccc(C(=O)/C=C\C(=O)c2ccc(C)cc2)cc1	Yeast lifespan up 65
CCC(CC)C(=O)Nc1c(C)n(C)n(-c2ccccc2)c1=O	Yeast lifespan up 57
CCCCCCCC(=O)N/N=C(\C)c1ccc(O)cc1O	none
